Screening data from PubChem.
proCasp7 act: counter-screen: procaspase-7 (human) activation | activation, % at 8.5 µM | P55210 | recombinant procaspase-7, Ac-DEVD-pNA absorbance 405 nm; D23A/D198A/D206A triple mutant, cannot self-cleave; scale: DMSO 0, 5 µM enzyme 100 | 0.093% of 330,000 active;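 active means percent activation above the screen-wide mean plus 3 SD, cut at about 25% in these data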
Target sequence (P55210 whole entry D23A/D198A/D206A): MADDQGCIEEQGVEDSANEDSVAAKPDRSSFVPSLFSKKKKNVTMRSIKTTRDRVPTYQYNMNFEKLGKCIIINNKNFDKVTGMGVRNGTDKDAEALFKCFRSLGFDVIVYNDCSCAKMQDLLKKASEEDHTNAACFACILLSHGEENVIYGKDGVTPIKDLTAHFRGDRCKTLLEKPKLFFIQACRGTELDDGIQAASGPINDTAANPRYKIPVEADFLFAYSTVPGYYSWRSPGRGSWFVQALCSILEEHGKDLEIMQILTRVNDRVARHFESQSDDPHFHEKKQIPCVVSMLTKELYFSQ
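Assay system – Uncleavable procaspase-7 mutant enzyme · Quantity – 2 µM procaspase-7 mutant as dispensed · Times – 1 h preincubation, 2 h reaction · Dosing – single nominal 8.5 µM compound dose, 0.8% DMSO final · Buffer or medium – Zinc-free 50 mM HEPES buffer, pH 7.4, with NaCl and Triton X-100 · Detection – Epi-absorbance of released pNA at 405 nm, two timepoints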
LYPLA2 counter: counter-screen for PME1 inhibitors: inhibitors of human LYPLA2 | O95372 | recombinant LYPLA2, FP-Rh probe fluorescence polarization | inhibition, % at 5.9 µM | 0.38% of 320,000 active | AID 2177;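 active means inhibition above the screen-wide mean plus 3 SD, limit set per campaign, cut at about 26% in these data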
Target sequence (O95372 whole entry, looked up): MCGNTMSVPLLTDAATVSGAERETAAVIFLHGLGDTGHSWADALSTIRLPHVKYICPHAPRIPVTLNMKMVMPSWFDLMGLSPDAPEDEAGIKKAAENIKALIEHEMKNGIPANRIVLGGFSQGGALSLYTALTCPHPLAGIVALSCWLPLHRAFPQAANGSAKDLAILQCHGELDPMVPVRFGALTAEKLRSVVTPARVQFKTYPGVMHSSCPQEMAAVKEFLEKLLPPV
LYPLA1 inh: blocks human lysophospholipase 1, a PME1 counter-screen. O75608. inhibition, % at 5.9 µM. 0.16% of 320,000 active. AID 2174. recombinant LYPLA1, FP-Rh probe fluorescence polarization;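 active means inhibition above the mean of all tested compounds plus 3 SD, set per campaign, cut at about 14% in these data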;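 further: inhibitors block serine hydrolase probe labeling of LYPLA1 so polarization falls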
PREPL inh: human PREPL enzyme inhibition; recombinant PREPL, fluorescence polarization activity-based probe; 0.68% of 320,000 active; inhibition, % at 5.96 µM; AID 2751
procasp3 activ: activators of human procaspase-3 | P42574 | recombinant procaspase-3 D3A, Ac-DEVD-pNA absorbance 405 nm | activation, % at 8.5 µM | 0.11% of 330,000 active | AID 463141;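 active means activation above the mean of all tested compounds plus 3 SD, cut at about 21% in these data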
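Compound: 8.5 µM single point, 0.8% DMSO / Material: Autoprocessing-dead procaspase-3 D3A mutant enzyme / Timing: 1 h preincubation plus 2 h reaction at 25 °C / Medium: Zinc-free HEPES/NaCl buffer with 0.01% Triton X-100 at pH 7.4 / Technique: 405 nm absorbance of p-nitroaniline, reads at 0 and 120 min / Repeats: one well per compound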
LYPLA1 confirm: counter-screen for PME1 inhibitors: confirmation of human LYPLA1 inhibitors; shares compounds with LYPLA1 inh; recombinant LYPLA1, FP-Rh probe fluorescence polarization; inhibition, % at 5.9 µM; 69% of 480 active; AID 2233;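 active means mean inhibition across replicates above the hit cutoff set in the primary screen, cut at about 15% in these data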;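 further: loss of FP-Rh probe labeling of LYPLA1 seen as lower polarization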
LYPLA2 confirm: LYPLA2 (human) inhibition, confirmation counter-screen; recombinant LYPLA2, FP-Rh probe fluorescence polarization; shares compounds with LYPLA2 counter; inhibition, % at 5.9 µM; 72% of 1,100 active;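 active means mean inhibition across replicates above the hit cutoff set in the primary screen, cut at about 26% in these data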;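 further: blocked labeling of the enzyme by serine hydrolase FP-Rh probe lowers polarization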
PREPL confirm: human PREPL inhibition, confirmation; inhibition, % at 5.96 µM; 67% of 2,000 active; shares compounds with PREPL inh; recombinant PREPL, fluorescence polarization activity probe; AID 2803
proCasp7 act trip: activates human procaspase-7, counter-screen for procaspase-3 activators; recombinant procaspase-7, Ac-DEVD-pNA absorbance; asp23/198/206-to-Ala mutant, cannot self-cleave; shares compounds with procasp3 activ; 210 tested, under 10 active; AID 488941; activation, % at 8.5 µM;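 active means mean activation above a set limit taken from an earlier procaspase-7 screen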
proCasp3 confirm: procaspase-3 (human) activation, confirmed; shares compounds with procasp3 activ; recombinant PC-3 D3A, Ac-DEVD-pNA absorbance 405 nm; 100% is higher-enzyme control; activation, % at 8.5 µM; 10% of 210 active;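 active means mean activation above a set limit carried over from the earlier primary screen, cut at about 22% in these data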
Large screens that a line does not name were inactive (follow-up assays come after a bar, where shown). The list is not random: actives were taken first. Their share in the collection is about 1%. Unless noted, no stated cut-off is given here; in the data, active means inhibition above about 43%; inactive means the rest.

NP(=O)(OCCCCc1ccccc1)Oc1ccccc1Cl (stereo unspecified)	LYPLA1 inh 19 | LYPLA1 confirm inactive
CCC(=NCCc1c[nH]c2ccccc12)c1c(O)n(-c2ccc(C)cc2)c(=O)[nH]c1=O	PREPL inh 44 | PREPL confirm 46
COC(=O)C1=C(c2cccc(OCc3ccccc3)c2)C[C@@H]2CC[C@H]1N2C(=O)NCCCOC(C)C	PREPL inh 46 | PREPL confirm inactive
CC(C)[C@H]1C(=O)N2CCC[C@H]2[C@]2(O)O[C@](NC(=O)[C@@H]3C=C4c5cccc6[nH]cc(c56)C[C@H]4N(C)C3)(C(C)C)C(=O)N12	PREPL inh 46
Oc1c(Br)cc(Br)cc1CN1CCN(Cc2ccccc2)CC1	none
CC1=C[C@@H]2c3cccc4[nH]cc(c34)C[C@H]2N(C)C1	PREPL inh 58 | PREPL confirm 44
NC(Cc1cc(O)c(O)cc1O)C(=O)O (stereo unspecified)	PREPL inh 67
CCCCc1nc2ccccc2c(=O)n1-c1ccccc1O	PREPL inh 111 | PREPL confirm inactive
O=C(O)c1cccc2c1NC(C(=O)O)C1CC(Sc3ccccc3[N+](=O)[O-])C(Cl)C21 (stereo unspecified)	LYPLA2 counter 29 | LYPLA2 confirm inactive
CCN1CCN(CC(=O)c2c(C)n(Cc3ccccc3)c3ccc(OC)cc23)CC1	none
C1=NCCc2c1[nH]c1ccccc21	none
COc1ccccc1-n1c(O)c(/C=N/NC(=S)Nc2ccccc2)c(=O)[nH]c1=S	none
CC(C)C[C@H]1C(=O)N2CCCC2[C@]2(O)O[C@](NC(=O)[C@@H]3C=C4c5cccc6[nH]cc(c56)CC4N(C)C3)(C(C)C)C(=O)N12 (stereo partly specified)	none
O=C1NC(=O)C(=Cc2ccc(Oc3ccc([N+](=O)[O-])cc3)cc2)C(=O)N1	LYPLA2 counter 38
CN1C[C@H](CO)C=C2c3cccc4[nH]cc(c34)C[C@H]21	none
COc1ccc2c(c1)c(C(=O)CN1CCC3(CC1)OCCO3)c(C)n2Cc1ccccc1	PREPL inh 58 | PREPL confirm 49
CCn1c(O)c(/C(C)=N/N2CCCCC2c2cccnc2)c(=O)[nH]c1=S (stereo unspecified)	none
COCCOC(=O)c1c(N)n(Cc2ccccc2)c2nc3ccccc3nc12	none
O=[N+]([O-])c1ccccc1-c1cc(-c2ccccc2)cc(-c2ccccc2)[n+]1Cc1ccccc1Cl	PREPL inh 51 | PREPL confirm 49
Fc1ccc(C[n+]2c(-c3ccccc3)cc(-c3ccccc3)cc2-c2ccccc2)cc1	none
C#CC[N+]1(C)C2CCC1CC(O)C2 (stereo unspecified)	none
Cc1ccc(-n2c(O)c(C=NCCC3=CCCCC3)c(=O)[nH]c2=O)cc1	none
Cc1cccc(-n2c(-c3cccs3)nc3ccccc3c2=O)c1	none
CCN(CC)C(=O)c1ccc(NC(=O)COc2ccc(-c3nn(C)c(=O)c4ccccc34)cc2)cc1	LYPLA2 counter 32 | LYPLA2 confirm 31
CC(=NCCc1c[nH]c2ccccc12)c1c(O)n(Cc2ccccc2)c(=O)[nH]c1=O	LYPLA2 counter 31, PREPL inh 43 | LYPLA2 confirm 27 | PREPL confirm inactive
N[C@@H](CCl)C(=O)O	none
COc1ccc(NS(=O)(=O)c2ccc(OCC(=O)N3CCN(C)CC3)cc2)cc1Cl	none
COc1cc([C@@H]2c3cc4c(cc3[C@@H](OC)[C@H]3COC(=O)[C@H]23)OCO4)cc(OC)c1O	none
Cc1cc(OC(=O)N(C)C)n(-c2ccccc2)n1	none
CC(C)Cc1[nH]c(=O)c(C#N)c2c1CCC2	PREPL inh 75 | PREPL confirm 66
CCCCn1c(N)c(C(=O)NCc2cccs2)c2nc3ccccc3nc21	procasp3 activ 46 | proCasp7 act trip inactive | proCasp3 confirm inactive
C=C1[C@H]2CC[C@H]3[C@]4(C)C[C@H](O[C@H]5O[C@H](CO)[C@@H](OS(=O)(=O)O)[C@H](OS(=O)(=O)O)[C@H]5OC(=O)CC(C)C)C[C@@H](C(=O)O)[C@H]4CC[C@]3(C2)[C@H]1O	none
CC1=NCCc2c1[nH]c1cc(O)ccc21	PREPL inh 51 | PREPL confirm inactive
CC(=O)c1ccc2c(c1)C1C(Cl)C(Sc3ccccc3[N+](=O)[O-])CC1C(C(=O)O)N2 (stereo unspecified)	none
Cc1ccc(-c2nc(N3CCOCC3)s[n+]2-c2ccccc2)cc1	none
CCOc1cc(/C=C2/C(=O)NC(=O)N(c3ccc(CC)cc3)C2=O)ccc1OC(=O)c1cccs1	PREPL inh 48 | PREPL confirm 52
O=C([O-])c1ccc(-[n+]2c(-c3ccccc3)cc(-c3ccccc3)cc2-c2ccccc2)cc1	none
Oc1c(Cl)c(Cl)c(Cl)c(Cl)c1Cl	LYPLA2 counter 28 | LYPLA2 confirm 34
Clc1ccc(C[n+]2c(-c3ccccc3)cc(-c3ccccc3)cc2-c2ccccc2)cc1	PREPL inh 71 | PREPL confirm 63
COc1ccc2c3c([nH]c2c1)C(C)=NCC3	PREPL inh 71 | PREPL confirm inactive
OC(CN1CCC(c2c[nH]c3ccccc23)CC1)C(F)(F)F (stereo unspecified)	none
Cc1cc(=O)[nH]c(CCl)n1	none
COc1ccc2[nH]cc(C3=CCNCC3)c2c1	PREPL inh 51
COc1ccc2c(c1)[nH]c1c(C)nccc12	none
O=[N+]([O-])c1ccc(-[n+]2c(-c3ccccc3)cc(-c3ccccc3)cc2-c2ccccc2)cc1	PREPL inh 43 | PREPL confirm inactive
Cc1ccc(Cn2nnnc2CN2CCC(n3nnc4cc(C)ccc43)CC2)cc1	LYPLA2 counter 27 | LYPLA2 confirm inactive
